Assay results taken from ChEMBL document CHEMBL1137899, “Glycosylated dihydrochalcones as potent and selective sodium glucose co-transporter 2 (SGLT2) inhibitors” (Bioorg Med Chem Lett, 2004).

Tested on: not listed separately
Experiment: (§1) In vivo ability to induce urinary glucose excretion in male Zucker Diabetic Fatty (ZDF) rats at 3 mg/kg i.v. dose
Assay type: ADME, organism-based, Urine
Set-up: dose 3 mg/kg, route intravenous
Conditions: rat, iv
In short: (§2)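 Male ZDF rats, 7–8 weeks, fasted 12 h; compound or vehicle (10% Solutol) given i.v. at 2 mL/kg. Oral glucose challenge (4 mL/kg of 50% solution) 1 h later, rats then placed in metabolism cages with free water access; urine collected for 4 h, glucose quantified with Trinder reagent.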

For `Cc1cc(O)c(C(=O)CCc2ccc3occc3c2)c(O[C@@H]2O[C@H](CO)[C@@H](O)[C@H](O)[C@H]2O)c1`, which Excreted glucose is on record?
Its Excreted glucose is 1189 mg.

Tested on: Rattus norvegicus
Experiment: as §1
Assay type: functional, Urine
Conditions: route intravenous
In short: as §2

Which Excreted glucose does the source give for `Cc1cc(O)c(C(=O)CCc2ccc3c(c2)OCCO3)c(O[C@@H]2O[C@H](CO)[C@@H](O)[C@H](O)[C@H]2O)c1` here?
Its Excreted glucose is 608 mg.

Tested on: not listed separately
Experiment: Metabolic half-life as a measure of human liver microsomal stability was determined at 5 uM
Assay type: ADME
Conditions: liver microsomes

Which half-life at 5 µM does the source give for `CCOc1ccc(CCC(=O)c2c(O)cc(C)cc2O[C@@H]2O[C@H](CO)[C@@H](O)[C@H](O)[C@H]2O)cc1` here?
Its half-life at 5 µM is > 45 min.

With `CCOc1ccc(CCC(=O)c2c(O)cc(CC)cc2O[C@@H]2O[C@H](CO)[C@@H](O)[C@H](O)[C@H]2O)cc1` as the compound, how does the half-life at 5 µM read?
Its half-life at 5 µM is > 45 min.

For `Cc1cc(O)c(C(=O)CCc2ccc3occc3c2)c(O[C@@H]2O[C@H](CO)[C@@H](O)[C@H](O)[C@H]2O)c1`, which half-life at 5 µM is on record?
Its half-life at 5 µM is 24 min.

With `Cc1cc(O)c(C(=O)CCc2ccc3c(c2)OCCO3)c(O[C@@H]2O[C@H](CO)[C@@H](O)[C@H](O)[C@H]2O)c1` as the compound, how does the half-life at 5 µM read?
Its half-life at 5 µM is > 45 min.

Target: T1, Sodium/glucose cotransporter 2 (Homo sapiens, UniProt P31639)
T1 sequence (P31639 whole entry): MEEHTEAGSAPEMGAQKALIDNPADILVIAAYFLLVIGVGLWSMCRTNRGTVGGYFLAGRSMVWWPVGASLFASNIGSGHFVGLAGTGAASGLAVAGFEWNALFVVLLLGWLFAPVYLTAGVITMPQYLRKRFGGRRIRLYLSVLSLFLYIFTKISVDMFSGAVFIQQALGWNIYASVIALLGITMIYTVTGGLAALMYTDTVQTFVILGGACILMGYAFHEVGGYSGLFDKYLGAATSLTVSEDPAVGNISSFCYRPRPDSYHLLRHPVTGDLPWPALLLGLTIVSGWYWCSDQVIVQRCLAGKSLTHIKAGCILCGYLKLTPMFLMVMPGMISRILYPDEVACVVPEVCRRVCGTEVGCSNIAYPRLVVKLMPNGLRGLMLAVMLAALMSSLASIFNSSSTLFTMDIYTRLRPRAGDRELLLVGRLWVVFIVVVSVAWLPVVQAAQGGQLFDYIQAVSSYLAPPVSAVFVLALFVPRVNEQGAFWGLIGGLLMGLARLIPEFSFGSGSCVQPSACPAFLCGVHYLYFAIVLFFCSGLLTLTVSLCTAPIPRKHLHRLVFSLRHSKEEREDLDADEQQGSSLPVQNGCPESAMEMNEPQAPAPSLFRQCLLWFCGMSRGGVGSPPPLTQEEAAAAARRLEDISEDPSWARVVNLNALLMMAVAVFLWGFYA
Experiment: In vitro inhibition of Na-dependent [14C]AMG uptake in CHO-K1 cells expressing human sodium glucose co-transporter 2
Assay type: functional, cell-based
Conditions: not given
In short: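 CHO-K1 cells overexpressing human SGLT2 pre-treated with compound for 15 min with or without NaCl, then labelled with 14C-alpha-methylglucopyranoside (AMG, nonmetabolizable glucose analogue); sodium-dependent uptake of label measured.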

Which Ki does the source give for `Cc1cc(N)c(C(=O)CCc2ccc3c(c2)OCCO3)c(O[C@@H]2O[C@H](CO)[C@@H](O)[C@H](O)[C@H]2O)c1` here?
The Ki was 290 nM.

Which Ki does the source give for `CCOc1ccc(CCC(=O)c2c(O)cc(C)cc2O[C@@H]2O[C@H](CO)[C@@H](O)[C@H](O)[C@H]2O)cc1` here?
Its Ki is 10 nM.

With `O=C(CCc1ccc2c(c1)OCCO2)c1c(O)cc(Cl)cc1O[C@@H]1O[C@H](CO)[C@@H](O)[C@H](O)[C@H]1O` as the compound, how does the Ki read?
The Ki was 20 nM.

For `Cc1cc(O)c(C(=O)CCc2ccc3ccccc3c2)c(O[C@@H]2O[C@H](CO)[C@@H](O)[C@H](O)[C@H]2O)c1`, which Ki is on record?
Its Ki is 10 nM.

Which Ki does the source give for `O=C(CCc1ccc2ccccc2c1)c1c(O)cc(F)cc1O[C@@H]1O[C@H](CO)[C@@H](O)[C@H](O)[C@H]1O` here?
Its Ki is 70 nM.

For `Cc1cc(O)c(C(=O)CCC2CCCCC2)c(O[C@@H]2O[C@H](CO)[C@@H](O)[C@H](O)[C@H]2O)c1`, which Ki is on record?
Its Ki is 40 nM.

For `Cc1cc(O)c(C(=O)CCc2ccoc2)c(O[C@@H]2O[C@H](CO)[C@@H](O)[C@H](O)[C@H]2O)c1`, which Ki is on record?
Its Ki is 230 nM.

With `O=C(CCc1ccc2ccccc2c1)c1c(O)cc(Cl)cc1O[C@@H]1O[C@H](CO)[C@@H](O)[C@H](O)[C@H]1O` as the compound, how does the Ki read?
The Ki was 30 nM.

Which Ki does the source give for `CCOc1ccc(CCC(=O)c2c(O)cc(CC)cc2O[C@@H]2O[C@H](CO)[C@@H](O)[C@H](O)[C@H]2O)cc1` here?
Its Ki is 30 nM.

With `CCOc1ccc(CCC(=O)c2c(N)cc(C)cc2O[C@@H]2O[C@H](CO)[C@@H](O)[C@H](O)[C@H]2O)cc1` as the compound, how does the Ki read?
Its Ki is 1280 nM.

Which Ki does the source give for `CCc1cc(O)c(C(=O)CCc2ccc3ccccc3c2)c(O[C@@H]2O[C@H](CO)[C@@H](O)[C@H](O)[C@H]2O)c1` here?
Its Ki is 10 nM.

For `CCOc1ccc(CCC(=O)c2c(O)cc(Cl)cc2O[C@@H]2O[C@H](CO)[C@@H](O)[C@H](O)[C@H]2O)cc1`, which Ki is on record?
The Ki was 80 nM.

With `Cc1cc(O)c(C(=O)CCc2ccsc2)c(O[C@@H]2O[C@H](CO)[C@@H](O)[C@H](O)[C@H]2O)c1` as the compound, how does the Ki read?
Its Ki is 70 nM.

Which Ki does the source give for `CC(C)c1cc(O)c(C(=O)CCc2ccc3ccccc3c2)c(O[C@@H]2O[C@H](CO)[C@@H](O)[C@H](O)[C@H]2O)c1` here?
Its Ki is 150 nM.

Which Ki does the source give for `Cc1cc(O)c(C(=O)CCc2ccc3occc3c2)c(O[C@@H]2O[C@H](CO)[C@@H](O)[C@H](O)[C@H]2O)c1` here?
Its Ki is 4 nM.

With `Cc1cc(O)c(C(=O)CCc2ccc3c(c2)OCCO3)c(O[C@@H]2O[C@H](CO)[C@@H](O)[C@H](O)[C@H]2O)c1` as the compound, how does the Ki read?
Its Ki is 9 nM.

For `CCc1cc(O)c(C(=O)CCc2ccc3c(c2)OCCO3)c(O[C@@H]2O[C@H](CO)[C@@H](O)[C@H](O)[C@H]2O)c1`, which Ki is on record?
The Ki was 10 nM.

With `Cc1cc(N)c(C(=O)CCc2ccc3ccccc3c2)c(O[C@@H]2O[C@H](CO)[C@@H](O)[C@H](O)[C@H]2O)c1` as the compound, how does the Ki read?
The Ki was 520 nM.

Which Ki does the source give for `CCOc1ccc(CCC(=O)c2c(O)cc(C(C)C)cc2O[C@@H]2O[C@H](CO)[C@@H](O)[C@H](O)[C@H]2O)cc1` here?
Its Ki is 110 nM.

For `O=C(CCc1ccc2ccccc2c1)c1c(Cl)cccc1O[C@@H]1O[C@H](CO)[C@@H](O)[C@H](O)[C@H]1O`, which Ki is on record?
Its Ki is > 1700 nM.

With `CC(C)c1cc(O)c(C(=O)CCc2ccc3c(c2)OCCO3)c(O[C@@H]2O[C@H](CO)[C@@H](O)[C@H](O)[C@H]2O)c1` as the compound, how does the Ki read?
The Ki was 20 nM.

With `O=C(CCc1ccc2c(c1)OCCO2)c1c(Cl)cccc1O[C@@H]1O[C@H](CO)[C@@H](O)[C@H](O)[C@H]1O` as the compound, how does the Ki read?
The Ki was > 1700 nM.

For `CCOc1ccc(CCC(=O)c2c(Cl)cccc2O[C@@H]2O[C@H](CO)[C@@H](O)[C@H](O)[C@H]2O)cc1`, which Ki is on record?
The Ki was > 1700 nM.
